PAFAH1B3 FP inh = blocks human PAF acetylhydrolase 1B catalytic subunit 3; Q15102; recombinant PAFAH1B3, FP-rhodamine probe, fluorescence polarization; inhibition, % at 3.39 µM; 340,000 compounds, 0.28% hits; AID 492972;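 active = inhibition above the screen-wide average of all tested compounds plus 3 SD, cut at about 25% in these data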;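 also: 0% = enzyme with DMSO only and 100% = wells lacking PAFAH1B3 protein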
pPAFAH inh = pPAFAH (human) enzyme inhibition; Q13093; recombinant pPAFAH, FP-rhodamine probe fluorescence polarization; inhibition, % at 3.39 µM; 330,000 compounds, 1.5% hits; AID 463082;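 active = inhibition above the mean inhibition across the screen plus 3 SD, cut at about 25% in these data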;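 also: inhibitors block binding of the rhodamine activity-based probe so polarization drops; 0% = enzyme with DMSO and 100% = wells lacking pPAFAH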
Target sequence (Q13093 whole entry, looked up): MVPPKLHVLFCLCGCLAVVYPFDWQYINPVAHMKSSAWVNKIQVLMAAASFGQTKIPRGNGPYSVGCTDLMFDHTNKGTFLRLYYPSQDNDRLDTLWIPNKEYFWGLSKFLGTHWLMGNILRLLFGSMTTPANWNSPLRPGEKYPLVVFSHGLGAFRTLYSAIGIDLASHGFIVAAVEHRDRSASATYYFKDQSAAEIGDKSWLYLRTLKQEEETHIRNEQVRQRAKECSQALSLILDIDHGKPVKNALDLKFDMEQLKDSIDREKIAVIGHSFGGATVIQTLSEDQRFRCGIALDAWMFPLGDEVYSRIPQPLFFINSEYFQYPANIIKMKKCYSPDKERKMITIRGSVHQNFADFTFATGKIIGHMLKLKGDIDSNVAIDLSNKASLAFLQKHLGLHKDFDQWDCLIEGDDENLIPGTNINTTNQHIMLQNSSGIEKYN
PAFAH1B2 FP inh = PAFAH1B2 (human) inhibition; P68402; recombinant PAFAH1B2, FP-rhodamine activity probe, fluorescence polarization; inhibition, % at 3.39 µM; 340,000 compounds, 1.2% hits;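 active = inhibition above the mean of all tested compounds plus 3 SD, cut at about 24% in these data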;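 also: 0% = enzyme with DMSO and 100% = wells lacking PAFAH1B2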
IMP-1 inh = blocks Pseudomonas aeruginosa IMP-1 metallo-beta-lactamase. purified IMP-1, nitrocefin hydrolysis, epi-absorbance fluorescence. inhibition, % at 5.6 µM. 290,000 compounds, 0.45% hits. AID 1556;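 active = inhibition above the mean plus 3 SD of all compounds in the same screening run, cut at about 4.5% in these data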;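 also: 0% = IMP-1 with DMSO and 100% = DMSO wells lacking enzyme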
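Material – recombinant IMP-1 enzyme, purified · Amount – IMP-1 0.2 nM before substrate addition · Medium – HEPES buffer pH 7.1 with ZnSO4 and Brij 35 · Timing – 25 °C, 15 min preincubation, 25 min reaction · Measured by – plate fluorescence quenching by hydrolysis product, ex 480/em 530 nm · Read-out – percent enzyme inhibition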
PAFAH2 FP inh = PAFAH2 (human) inhibition | Q99487 | recombinant PAFAH2, FP-rhodamine activity probe, fluorescence polarization | inhibition, % at 3.39 µM | 340,000 compounds, 0.99% hits | AID 492956;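 active = inhibition above the mean over all tested compounds plus 3 SD, cut at about 30% in these data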;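 also: inhibitors block probe labeling of enzyme so polarization drops; 0% = enzyme with DMSO and 100% = wells lacking PAFAH2 protein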
VIM-2 inh = blocks Pseudomonas aeruginosa VIM-2 metallo-beta-lactamase; purified VIM-2, nitrocefin hydrolysis, epi-absorbance fluorescence; 290,000 compounds, 0.89% hits; inhibition, % at 5.6 µM;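 active = inhibition above the mean of all tested compounds plus 3 SD, cutoff set per screening run, cut at about 7.5% in these data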;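 also: red hydrolysis product quenches plate fluorescence so inhibitors raise well fluorescence; 0% = enzyme with DMSO and 100% = DMSO without enzyme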
Numbers without * were called inactive; . = not tested or not shown. An excerpt weighted towards active compounds, which were near 3.6% of everything screened.

SMILES	PAFAH1B3 FP inh	pPAFAH inh	PAFAH1B2 FP inh	IMP-1 inh	PAFAH2 FP inh	VIM-2 inh
CCC(C(=O)NCCc1c[nH]c2ccc(C)cc12)c1ccccc1 (configuration not stated)	3	7	4	-2	-9	1
NS(=O)(=O)c1ccc(NC2=CC(=O)C(=O)c3ccccc32)cc1	19	18	2	-1	13	1
CC(C)(C)OC(=O)N1CCCC(C(=O)Nc2cccc(C(=O)N3CCCCC3)c2)C1 (configuration not stated)	8	.	2	.	-4	.
COC(=O)c1ccc(NC(=O)Nc2ccccc2F)cc1	4	-5	-1	-2	-5	-3
O=c1cc(CO)oc(CN2CCCC2)c1O	12	6	3	8.3*	5	-1
COc1cc(CNC(=O)CCCC(=O)c2ccccc2)cc(OC)c1OC	6	2	-2	-2	-2	0
COC(=O)c1ccc(CO/N=C/c2ccc(OC)cc2)o1	3	2	0	-1	-7	-3
CC1CCN(S(=O)(=O)c2ccc(NC(=O)CN3CCOCC3)cc2)CC1	17	3	33*	-1	9	-2
O=C(Nc1cc(C(F)(F)F)ccc1N1CCOCC1)c1ccccc1	3	-4	0	-5	1	-2
CN1C(=O)C(C)(C)c2cc(S(=O)(=O)NCc3ccc(Cl)cc3)ccc21	10	6	7	-1	6	-1
O=C(N/N=C/C=C/c1ccco1)/C(=C/c1ccccc1)NC(=O)c1ccccc1	11	31*	3	-3	16	-5
CCCCC(CC)CNC(=O)CN(C)S(=O)(=O)c1cccc2nsnc12 (configuration not stated)	9	3	25*	-1	6	-1
COc1ccccc1OCc1ccc(C(=O)Nc2cc(OC)c(OC)c(OC)c2)o1	5	.	4	0	3	-1
Cc1cccc(N2C(S)=C(C#N)C(=O)NC2c2cccs2)c1 (configuration not stated)	7	2	30*	0	3	1
O=C(N/N=C/c1cc(Br)ccc1O)Nc1ccccc1	11	0	-5	-2	4	0
CC1CCCN(CC(=O)Nc2ccc(S(=O)(=O)NC3CCCCC3)cc2)C1 (configuration not stated)	0	28*	6	-1	-3	1
CC(NC(=O)Oc1cccc2ccccc12)c1ccccc1 (configuration not stated)	9	.	14	.	11	.
Cc1ccc(-c2nn(C)c(=O)c3ccccc23)cc1CO	6	5	6	-2	4	2
COc1ccc(-n2c(C)cc(C(=O)CN3C(=O)NC4(CCCc5sccc54)C3=O)c2C)cc1 (configuration not stated)	1	25*	3	-2	5	-1
Cc1ccc(C(=O)Oc2cc(C)[nH]c(=O)c2[N+](=O)[O-])cc1	6	29*	1	-3	3	-3
Oc1sc(C=Nc2ccc(F)cc2)c2ccccc12	12	7	6	13*	0	6
COc1ccc(-c2cc(-c3ccccc3)nc(N3CCCC3)n2)cc1OC	1	0	-2	4.8*	-6	-2
COc1ccc(C=C2C(=O)OC(C)(C)OC2=O)cc1OC	0	-9	-5	0	4	0
CCOC(=O)N1CCC(NC(=O)c2cc3c(=O)n(C)c4ccccc4c3n2C)CC1	8	4	-3	-3	-3	5
COc1cc(Br)cc(/C=N/N(CCO)C2=NS(=O)(=O)c3ccccc32)c1OC	8	5	3	-4	9	3
SMILES	PAFAH1B3 FP inh	pPAFAH inh	PAFAH1B2 FP inh	IMP-1 inh	PAFAH2 FP inh	VIM-2 inh
O=C(Nc1cc(S(=O)(=O)N2CCCCC2)ccc1O)c1ccccc1NS(=O)(=O)c1ccc(F)c(F)c1	-10	34*	43*	0	48*	-1
Cc1ccc(NS(=O)(=O)c2cccc(C(=O)Nc3cc(C)on3)c2)cc1	3	33*	3	-1	-5	-4
CN(CC(=O)Nc1ccc(F)cc1)C(=O)CNC(=O)C1CCCCC1	4	-2	4	.	3	.
Cc1ccc(S(=O)(=O)Nc2c(C(=O)O)[nH]c3ccccc23)c(C)c1	11	12	16	-1	12	0
Cn1nc(-c2ccc(OCC(=O)NCC3CCCO3)cc2)c2ccccc2c1=O (configuration not stated)	7	4	0	-3	3	11*
CCOc1ccccc1N(C)S(=O)(=O)c1ccc2c(c1)N(C(C)=O)CCO2	2	-1	2	-2	-2	-2
O=C(CSc1ccc2c(c1)OCCO2)Nc1ccc(Br)cn1	4	5	-2	-1	0	-1
O=C(c1ccc(S(=O)(=O)Nc2ccccc2Cl)cc1)N1CCCC1	-4	5	1	.	8	.
O=S(=O)(c1ccc2nc(Nc3ccccc3)ccc2c1)N1CCCCC1	0	9	9	0	0	5
O=C(CCNC(=O)c1ccc(Cl)cc1)NCc1cccc(C(F)(F)F)c1	3	19	25*	.	2	.
C[C@H]([C@H](O)c1ccccc1)N(C)C(=O)CN	8	5	-4	-3	1	-2
COC(=O)c1sc2nc(C)nc(SCC(=O)Nc3sccc3C(N)=O)c2c1C	-6	-2	1	.	-2	.
O=C(CCn1c(=O)[nH]c2ccccc2c1=O)N1CCN(c2cccc(C(F)(F)F)c2)CC1	1	-2	31*	0	-25	-1
CC(=O)N1CCc2cc(Br)cc(S(=O)(=O)N3CCC(C(=O)O)CC3)c21	3	6	2	0	1	-1
CC(C)(C)[C@H]1COC(=O)[C@@H](Cc2ccc(F)cc2)C/C=C\C[C@@H](CC(=O)N[C@@H](CO)Cc2ccccc2)C(=O)N1	-2	0	34*	.	0	.
CNC(=O)COC(=O)/C=C/c1ccco1	6	5	-4	-4	0	0
O=C(Cn1ncc(Cl)c(Cl)c1=O)NCC1CCCCC1	-8	6	5	-3	7	-3
CN(C)CCCNC(=O)C[C@H]1C[C@H](C(=O)N2CCCCC2)[C@@]2(C)c3[nH]c4cc(CCC(=O)N(C)C)ccc4c3CCN2C1=O	7	0	2	.	-4	.
CCc1ccc(-c2nc(CSCC(=O)N3CCN(c4ccccn4)CC3)c(C)o2)cc1	3	8	44*	-3	-1	-4
COc1ccc(-c2c(C(=O)O)c(C(=O)O)c3n2CCC3)cc1	0	1	-1	-1	10	11*
Cc1cnc(C(=O)OCC(=O)N(C(C)C)C(C)C)cn1	2	2	6	5.4*	-7	0
